According to ChEMBL document CHEMBL2390929, “New nitric oxide donating 1,2,4-triazole/oxime hybrids: synthesis, investigation of anti-inflammatory, ulceroginic liability and antiproliferative activities” (Bioorg Med Chem, 2013):

Key:
[1] = tested on: UACC-257; test: Cytotoxicity against human UACC257 cells assessed as cell growth at 10^-5 M after 48 hrs by SRB assay; assay type: functional; conditions: UACC-257, 48 h, read-out: Activity
Method in brief: (§1)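 NCI-60 one-dose screen across nine tumour subpanels. Each agent added once at 10^-5 M, cultures incubated 48 h. Endpoint is sulforhodamine B protein staining read spectrophotometrically. Output is percent growth of treated cells relative to untreated controls.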

[2] = tested on: HCC 2998; test: Cytotoxicity against human HCC2998 cells assessed as cell growth at 10^-5 M after 48 hrs by SRB assay; assay type: functional; conditions: HCC 2998, 48 h, read-out: Activity
Method in brief: (§2)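 NCI 60-cell-line primary one-dose screen across nine tumour subpanels. Compound added at a single concentration of 10^-5 M and cultures incubated 48 h. Endpoint was sulforhodamine B protein staining read spectrophotometrically, with growth expressed as percent of untreated control cells.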

[3] = tested on: SF-295; test: Cytotoxicity against human SF295 cells assessed as cell growth at 10^-5 M after 48 hrs by SRB assay; assay type: functional; conditions: SF-295, 48 h, read-out: Activity; method in brief: as §2
[4] = tested on: SNB-75; test: Cytotoxicity against human SNB75 cells assessed as cell growth at 10^-5 M after 48 hrs by SRB assay; assay type: functional; conditions: SNB-75, 48 h, read-out: Activity; method in brief: as §1
[5] = tested on: COLO 205; test: Cytotoxicity against human COLO205 cells assessed as cell growth at 10^-5 M after 48 hrs by SRB assay; assay type: functional; conditions: COLO 205, 48 h, read-out: Activity; method in brief: as §2
[6] = tested on: SF-268; test: Cytotoxicity against human SF268 cells assessed as cell growth at 10^-5 M after 48 hrs by SRB assay; assay type: functional; conditions: SF-268, 48 h, read-out: Activity; method in brief: as §2
[7] = tested on: Hs-578T; test: Cytotoxicity against human Hs578T cells assessed as cell growth at 10^-5 M after 48 hrs by SRB assay; assay type: functional; conditions: read-out: Activity; method in brief: as §2
[8] = Induction of nitric oxide release in phosphate buffer at pH 7.4 at 0.1 mM after 4 hrs by Griess method in presence of 0.5 mM of N-acetylcysteine; assay type: physicochemical; conditions: pH 7.4, 4 h, 100 µM
Method in brief: (§3)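 Compound in DMF diluted to final 10^-4 M in 1:1 50 mM phosphate buffer pH 7.4/MeOH with 5×10^-4 M N-acetylcysteine, 37 °C. Aliquot mixed with Griess reagent, 10 min at room temperature, A546 read. Nitrite quantified against sodium nitrite standards (10–80 nmol/mL); NO expressed as mol/mol. n = 4 reaction mixtures per compound.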

[9] = tested on: LOX IMVI; test: Cytotoxicity against human LOXIMVI cells assessed as cell growth at 10^-5 M after 48 hrs by SRB assay; assay type: functional; conditions: read-out: Activity; method in brief: as §2
[10] = tested on: RXF 393; test: Cytotoxicity against human RXF393 cells assessed as cell growth at 10^-5 M after 48 hrs by SRB assay; assay type: functional; conditions: RXF 393, 48 h, read-out: Activity; method in brief: as §2
[11] = tested on: Malme-3M; test: Cytotoxicity against human MALME-3M cells assessed as cell growth at 10^-5 M after 48 hrs by SRB assay; assay type: functional; conditions: read-out: Activity; method in brief: as §2
[12] = tested on: A498; test: Cytotoxicity against human A498 cells assessed as cell growth at 10^-5 M after 48 hrs by SRB assay; assay type: functional; conditions: A498, 48 h, read-out: Activity; method in brief: as §2
[13] = tested on: SK-MEL-5; test: Cytotoxicity against human SK-MEL-5 cells assessed as cell growth at 10^-5 M after 48 hrs by SRB assay; assay type: functional; conditions: SK-MEL-5, 48 h, read-out: Activity; method in brief: as §1
[14] = tested on: HT-29; test: Cytotoxicity against human HT-29 cells assessed as cell growth at 10^-5 M after 48 hrs by SRB assay; assay type: functional; conditions: HT-29, 48 h, read-out: Activity; method in brief: as §2
[15] = tested on: A549; test: Cytotoxicity against human A549 cells assessed as cell growth at 10^-5 M after 48 hrs by SRB assay; assay type: functional; conditions: A549, 48 h, read-out: Activity; method in brief: as §2
[16] = tested on: Rattus norvegicus; test: Antiinflammatory activity in albino rat assessed as inhibition of carrageenan-induced paw edema at 0.28 mmol/kg, po after 5 hrs relative to control; assay type: functional
Method in brief: (§4)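 Adult male albino rats (120–140 g), four per group, fasted 24 h with water allowed. Test agent suspended in 0.5% w/v aqueous CMC and given orally at 0.28 mmol/kg; controls received CMC alone. After 30 min, 0.1 mL fresh 1% carrageenan in saline was injected subplantar into the right hind paw and saline into the left. Paw thickness was measured by Vernier caliper; % inhibition = [(VR−VL)control − (VR−VL)treated]/(VR−VL)control ×100. Mean ± SEM, one-way ANOVA.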

[17] = tested on: SN12C; test: Cytotoxicity against human SN12C cells assessed as cell growth at 10^-5 M after 48 hrs by SRB assay; assay type: functional; conditions: read-out: Activity; method in brief: as §1
[18] = tested on: MDA-MB-435; test: Cytotoxicity against human MDA-MB-435 cells assessed as cell growth at 10^-5 M after 48 hrs by SRB assay; assay type: functional; conditions: MDA-MB-435, 48 h, read-out: Activity; method in brief: as §2
[19] = tested on: IGROV-1; test: Cytotoxicity against human IGROV1 cells assessed as cell growth at 10^-5 M after 48 hrs by SRB assay; assay type: functional; conditions: IGROV-1, 48 h, read-out: Activity; method in brief: as §2
[20] = tested on: M14; test: Cytotoxicity against human M14 cells assessed as cell growth at 10^-5 M after 48 hrs by SRB assay; assay type: functional; conditions: M14, 48 h, read-out: Activity; method in brief: as §2
[21] = tested on: CAKI-1; test: Cytotoxicity against human CAKI-1 cells assessed as cell growth at 10^-5 M after 48 hrs by SRB assay; assay type: functional; conditions: CAKI-1, 48 h, read-out: Activity; method in brief: as §2
[22] = tested on: MCF7; test: Cytotoxicity against human MCF7 cells assessed as cell growth at 10^-5 M after 48 hrs by SRB assay; assay type: functional; conditions: MCF7, 48 h, read-out: Activity; method in brief: as §2
[23] = Induction of nitric oxide release in phosphate buffer at pH 7.4 at 0.1 mM after 2 hrs by Griess method in presence of 0.5 mM of N-acetylcysteine; assay type: physicochemical; conditions: pH 7.4, 2 h, 100 µM; method in brief: as §3
[24] = tested on: OVCAR-3; test: Cytotoxicity against human OVCAR3 cells assessed as cell growth at 10^-5 M after 48 hrs by SRB assay; assay type: functional; conditions: OVCAR-3, 48 h, read-out: Activity; method in brief: as §2
[25] = tested on: SF-539; test: Cytotoxicity against human SF539 cells assessed as cell growth at 10^-5 M after 48 hrs by SRB assay; assay type: functional; conditions: SF-539, 48 h, read-out: Activity; method in brief: as §2
[26] = tested on: OVCAR-4; test: Cytotoxicity against human OVCAR4 cells assessed as cell growth at 10^-5 M after 48 hrs by SRB assay; assay type: functional; conditions: OVCAR-4, 48 h, read-out: Activity; method in brief: as §2
[27] = Induction of nitric oxide release in phosphate buffer at pH 7.4 at 0.1 mM after 6 hrs by Griess method in presence of 0.5 mM of N-acetylcysteine; assay type: physicochemical; conditions: pH 7.4, 6 h, 100 µM; method in brief: as §3
[28] = tested on: MDA-MB-468; test: Cytotoxicity against human MDA-MB-468 cells assessed as cell growth at 10^-5 M after 48 hrs by SRB assay; assay type: functional; conditions: MDA-MB-468, 48 h, read-out: Activity; method in brief: as §2
[29] = tested on: MDA-MB-231; test: Cytotoxicity against human MDA-MB-231 cells assessed as cell growth at 10^-5 M after 48 hrs by SRB assay; assay type: functional; conditions: MDA-MB-231, 48 h, read-out: Activity; method in brief: as §2
[30] = tested on: Rattus norvegicus; test: Antiinflammatory activity in albino rat assessed as inhibition of carrageenan-induced paw edema at 0.28 mmol/kg, po after 3 hrs relative to control; assay type: functional; method in brief: as §4

| SMILES | growth at 10 µM [1] | growth at 10 µM [2] | growth at 10 µM [4] | growth at 10 µM [5] | growth at 10 µM [6] | growth at 10 µM [7] | Activity [8] | growth at 10 µM [9] | growth at 10 µM [10] | growth at 10 µM [11] | growth at 10 µM [12] | growth at 10 µM [13] | growth at 10 µM [14] | growth at 10 µM [15] | inhibition in vivo at 280 µmol/kg [16] | growth at 10 µM [17] | growth at 10 µM [18] | growth at 10 µM [19] | growth at 10 µM [20] | growth at 10 µM [21] | other results |
| --- | --- | --- | --- | --- | --- | --- | --- | --- | --- | --- | --- | --- | --- | --- | --- | --- | --- | --- | --- | --- | --- |
| O/N=C(/CSc1nnc(-c2ccccc2)n1-c1ccccc1)c1ccccc1 | 87.6% | 121% | 115% | 107% | 104% | 82.9% | 0.13 mol/mol | 104% | 108% | 100% | 49.5% | 89.2% | 91.6% | 88.6% | 75% | 99.7% | 97.5% | 108% | 103% | 85.4% | growth at 10 µM [3]: 88%; growth at 10 µM [22]: 129%; Activity [23]: 0.1 mol/mol; growth at 10 µM [24]: 92.3%; growth at 10 µM [25]: 120%; growth at 10 µM [26]: 86.6%; Activity [27]: 0.09 mol/mol; growth at 10 µM [28]: 93%; growth at 10 µM [29]: 68.4%; inhibition in vivo at 280 µmol/kg [30]: 65% |
| COc1ccc(-c2nnc(SC/C(=N/O)c3ccccc3)n2-c2ccccc2)cc1OC | 101% | 114% | 91.4% | 100% | 110% | 105% | 0.19 mol/mol | 90.3% | 102% | 93.7% | 94.2% | 85.8% | 97.5% | 90.1% | 78% | 94.5% | 109% | 106% | 98.9% | 98.4% | growth at 10 µM [22]: 100%; Activity [23]: 0.17 mol/mol; growth at 10 µM [24]: 106%; growth at 10 µM [25]: 103%; growth at 10 µM [26]: 90.4%; Activity [27]: 0.17 mol/mol; growth at 10 µM [28]: 107%; growth at 10 µM [29]: 87.5%; inhibition in vivo at 280 µmol/kg [30]: 67% |
